Source: PubChem BioAssay (several laboratories)
E coli Lon inh = E. coli protease La inhibition; P0A9M0; purified E. coli Lon protease, fluorescence polarization; inhibition, % at 7.94 µM; 0.42% of 360,000 active; AID 602123; in the data active means inhibition above about 13%, passing the limit was not always enough
Tb MetRS inh = Trypanosoma brucei MetRS inhibition. purified T. brucei MetRS, ATP depletion, Kinase-Glo luminescence. 0.4% of 360,000 active. inhibition, % at 11.9 µM. AID 624268;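 active means inhibition above a per-plate cutoff of the control wells' mean inhibition plus 3 SD, cut at about 5.5% in these data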
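System: purified T. brucei MetRS enzyme / Detection: Kinase-Glo luciferase luminescence reporting remaining unconsumed ATP / Medium: HEPES buffer with MgCl2, KCl, DTT, spermine, BSA, pyrophosphatase / Replication: singlicate, one well per compound / Evaluation: percent inhibition relative to median high and low control wells / Schedule: 2 h aminoacylation at 25 °C after 15 min preincubation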
hiPSC survival = hiPSC single-cell survival enhancement; 0.044% of 360,000 active; ATPlite luminescence; 100% = ROCK inhibitor wells, 0% = DMSO; AID 602274; survival enhancement, % at 20 µM; in the data active means survival enhancement above about 18%;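 further: cells exposed to compounds for 16 hours before the ATP read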
MT1-MMP act inh = MT1-MMP (human) activation inhibition. P50281. HT1080 RFP-PRO-GFP cells, GFP/RFP ratio fluorescence, overnight; percent of plate control window, DMSO zero. GFP/RFP ratio change, % at 20 µM. 0.061% of 360,000 active. AID 651647;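 active means GFP/RFP ratio change of at least 30% with cell ATP level not reduced by more than half and red fluorescence within 50% of control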
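system = RFP-PRO-GFP reporter HT1080 cells | dosing = 20 µM single dose, 1% DMSO | timing = overnight cell settling, then overnight compound exposure, 37 °C, 5% CO2 | read-out basis = GFP/RFP fluorescence ratio | controls = DMSO and RFP-L50D-GFP cell wells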
PREPL inhibitor = inhibits the human prolyl oligopeptidase-like enzyme; AID 2751; inhibition, % at 5.96 µM; recombinant PREPL, fluorescence polarization activity-based probe; 0.68% of 320,000 active; in the data active means inhibition above about 43%
Target sequence (Q4J6C6 whole entry, looked up): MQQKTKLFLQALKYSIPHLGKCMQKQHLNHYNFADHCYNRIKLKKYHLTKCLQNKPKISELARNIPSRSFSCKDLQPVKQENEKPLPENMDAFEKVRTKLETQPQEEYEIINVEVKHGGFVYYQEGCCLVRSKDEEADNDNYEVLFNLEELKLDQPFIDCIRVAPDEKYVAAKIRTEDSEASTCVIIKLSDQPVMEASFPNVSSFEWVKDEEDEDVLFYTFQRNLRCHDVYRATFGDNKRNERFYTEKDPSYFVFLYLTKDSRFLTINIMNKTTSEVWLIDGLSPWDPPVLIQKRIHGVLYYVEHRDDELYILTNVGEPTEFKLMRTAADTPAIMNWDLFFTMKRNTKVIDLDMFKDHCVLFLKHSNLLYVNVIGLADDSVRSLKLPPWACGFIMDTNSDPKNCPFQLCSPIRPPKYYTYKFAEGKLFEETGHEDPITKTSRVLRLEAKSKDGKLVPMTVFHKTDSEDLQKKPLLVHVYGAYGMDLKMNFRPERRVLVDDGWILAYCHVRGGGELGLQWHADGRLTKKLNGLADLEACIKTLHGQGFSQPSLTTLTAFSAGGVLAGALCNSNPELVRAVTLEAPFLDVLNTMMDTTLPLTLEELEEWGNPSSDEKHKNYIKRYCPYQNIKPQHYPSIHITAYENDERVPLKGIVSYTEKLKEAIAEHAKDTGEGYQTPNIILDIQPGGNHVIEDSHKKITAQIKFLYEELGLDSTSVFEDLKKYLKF
SKN-1 inh = blocks SKN-1 activity in C. elegans | 0.49% of 360,000 active | C. elegans VP596 Pgst-4::GFP/RFP ratio, acrylamide-induced, 24 h | inhibition, % at 21.8 µM | AID 624304;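 active means interference check ratio from 0.5 to 1.5 plus GFP to RFP signal ratio inhibition reaching or exceeding a fixed threshold, cut at about 30% in these data, passing the limit was not always enough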
eLon confirm = confirmation of E. coli Lon protease inhibitors; shares compounds with E coli Lon inh; purified E. coli Lon, fluorescence polarization; inhibition, % at 7.94 µM; 31% of 1,400 active; AID 602230; in the data active means inhibition above about 16%
Hits are given with their value; 0 = inactive; - = no result shown; + = active, no number. Shown are actives, neighbours in structure and some others; about 1.8% of the full set was active somewhere.

SMILES | E coli Lon inh | Tb MetRS inh | hiPSC survival | MT1-MMP act inh | PREPL inhibitor | SKN-1 inh | eLon confirm
COc1ccc(NC(=S)N=Nc2c(O)[nH]c3ccccc23)cc1 | 0 | 0 | 0 | 0 | 0 | 0 | -
COc1ccc(-c2cc(=O)c3c(O)c(OC)c(O)cc3o2)cc1 | 0 | 0 | 0 | 0 | 0 | 0 | -
CCC1(O)C(=O)OCc2c1cc1n(c2=O)Cc2cc3cc(O)ccc3nc2-1 (centres undefined) | + | 0 | 0 | 0 | - | 0 | +
CCOC(=O)C1=C(COC(=O)c2ccccc2OC(F)F)NC(=O)NC1C (centres undefined) | 0 | 0 | 0 | 0 | 0 | 0 | -
C[C@H]1CNC(=O)c2c(C(=O)N3CCN(C(=O)OC(C)(C)C)CC3)ncn21 | 0 | 0 | 0 | 0 | - | 0 | -
O=C(COc1coc(CN2CCN(c3ccc(F)cc3)CC2)cc1=O)NCC1CCCO1 (centres undefined) | 0 | 0 | 0 | 0 | 0 | 0 | -
Cc1occc1C(=O)NC(C)C1CCCO1 (centres undefined) | 15 | 0 | 0 | 0 | 0 | 0 | 0
Cc1ccnc(N2C(=O)c3cccc4c([N+](=O)[O-])ccc(c34)C2=O)c1 | 53.2 | 0 | 0 | 0 | 0 | 0 | 64.2
OCCN(CCO)c1ccc2ccccc2c1 | 0 | 0 | 0 | 0 | 0 | 0 | -
CCN1CCN(C(CNS(=O)(=O)c2ccccc2)c2cccnc2)CC1 (centres undefined) | 19 | 0 | 0 | 0 | 0 | 0 | 0
O=C(Nc1cccc(O)c1)C1CCCN1C(=O)OCc1ccccc1 (centres undefined) | 17.8 | 0 | 0 | 0 | 0 | 0 | 0
CCCCNC(=O)c1cc(-c2ccc(OC)cc2)on1 | 23 | 0 | 0 | 0 | 0 | 0 | 0
Cc1cc(C)c(-c2cc(C(=O)Nc3c(C)n(C)n(-c4ccccc4)c3=O)[nH]n2)c(O)c1 | 0 | 0 | 0 | 0 | 0 | 0 | -
c1ccc2[nH]c3cc4ncnc4cc3nc2c1 | 153 | 0 | 0 | 0 | 0 | 0 | +
CCOC(=O)c1cccc(NC(=O)CCNS(=O)(=O)c2cc(Br)cnc2N)c1 | 0 | 0 | 0 | 0 | 0 | 0 | -
NNC(=O)c1ccc(COc2cccc3cccnc23)cc1 | 0 | 0 | 0 | 0 | 0 | 0 | -
Cc1ccccc1-c1csc(C(O)c2ccccc2)n1 (centres undefined) | 0 | 0 | 0 | 0 | - | 0 | -
CCN1CC=C2C(C#N)=C(N)C(C#N)(C#N)C(CCc3ccccc3)C2C1 (centres undefined) | 27 | 0 | 0 | 0 | 0 | 0 | 21
CN1CCN(C(=O)c2ccc3c(c2)N(Cc2ccccc2F)C(=O)c2ccccc2S3=O)CC1 (centres undefined) | 16 | 0 | 0 | 0 | 0 | 0 | 0
COc1ccc(CN2C(=O)C(CC(=O)NCc3cccs3)CC(C(=O)N3CCOCC3)=C2C)cc1 (centres undefined) | 0 | 0 | 0 | 0 | - | 0 | -
Cc1ccc(-c2cc(C(=O)Nc3c(C)n(C)n(-c4ccccc4)c3=O)[nH]n2)c(O)c1 | 15 | 0 | 0 | 0 | 0 | 0 | 0
Cc1nnc(N2C(=O)c3cccc4c([N+](=O)[O-])ccc(c34)C2=O)s1 | 15.1 | 0 | 0 | 0 | 0 | 0 | 0
Cc1cccc(-c2cc(NC=O)c3ncc(-c4cccc(C(=O)N(C)C)c4)n3c2)c1 | 0 | 0 | 0 | 0 | - | 0 | -
CC(C)(C)N(Cc1ccccc1)C(=O)COC(=O)c1cccc([N+](=O)[O-])c1 | 0 | 0 | 0 | 0 | 0 | 0 | -
CCCCOc1cccc(C(=O)NC(=S)Nc2cccnc2)c1 | 19 | 0 | 0 | 0 | 0 | 0 | 0
SMILES | E coli Lon inh | Tb MetRS inh | hiPSC survival | MT1-MMP act inh | PREPL inhibitor | SKN-1 inh | eLon confirm
O=c1ccc2cc3c4c(c2o1)CCCN4CCC3 | 80 | 0 | 0 | 0 | 0 | 0 | 22
Cc1ccc(C(=O)N/C(=C\c2cccs2)C(=O)NC2CCCCC2)cc1 | 0 | 0 | 0 | 0 | 0 | 0 | -
O=C(O)c1ccccc1N/N=C/c1c(Sc2nnnn2-c2ccccc2)nc2ccccn2c1=O | 0 | 0 | 0 | 0 | 0 | 0 | -
Cc1cccc(C(=O)NNC(=O)c2cc3cc4ccccc4nc3s2)c1 | 0 | 0 | 0 | 0 | 0 | 0 | -
CCS(=O)(=O)N1Cc2ccccc2CC1C(=O)N(C)CC(=O)Nc1cccc(F)c1 (centres undefined) | 0 | 0 | 0 | 0 | 0 | 0 | -
CC(C)OC(=O)CC(=O)CSc1nc2c(cc1C#N)CCCCC2 | 0 | 0 | 0 | 0 | 0 | 0 | -
Cc1ccccc1NS(=O)(=O)c1cc(C(=O)Nc2cccc(N(C)S(C)(=O)=O)c2)ccc1C | 0 | 0 | 0 | 0 | 0 | 0 | -
CCCN(CC(=O)Nc1ccccc1C)C(=O)c1ccc(N2CCCC2)c([N+](=O)[O-])c1 | 0 | 0 | 0 | 0 | 0 | 0 | -
O=C(COC(=O)c1ccc(NS(=O)(=O)c2cccs2)cc1)Nc1nc2c(F)c(F)c(F)cc2s1 | 21 | 0 | 0 | 0 | - | 0 | 0
CCN(CC(=O)NCc1ccc(Cl)cc1)CC(=O)NC1(C#N)CCCC1 | 0 | 0 | 0 | 0 | 0 | 0 | -
N#Cc1c(N2CCCC2)nc(N)c2c(N)nc(N3CCCC3)cc12 | 51 | 0 | 0 | 0 | 0 | 0 | 0
CCOc1ccccc1C(=O)NCCC(=O)O | 17 | 0 | 0 | 0 | 0 | 0 | 0
Cc1occc(=O)c1OC(=O)Nc1ccc(Cl)c(Cl)c1 | 0 | 0 | 0 | 0 | 0 | 0 | -
CC(=O)Nc1ccc(S(=O)(=O)Nc2cccc(-c3cn4cccnc4n3)c2)cc1 | 0 | 0 | 0 | 0 | 0 | 0 | -
CN1CCNC(=O)C1CC(=O)NCCc1ccccc1F (centres undefined) | 0 | 0 | 0 | 0 | 0 | 0 | -
O=C(CCS(=O)(=O)Cc1ccccc1F)N1CCc2ccccc2C1 | 18 | 0 | 0 | 0 | 0 | 0 | 0
O=c1oc(Nc2cccc(F)c2)nc2ccccc12 | 0 | 0 | 0 | 0 | 0 | 0 | -
O=C(CSc1nnc(CCc2nc3ccccc3[nH]2)n1-c1ccccc1)NCc1ccco1 | 0 | 0 | 0 | 0 | 0 | 0 | -
COc1ccc(N=Nc2nc3ccc(Br)cc3n2C)cc1 | + | 0 | 0 | 0 | 0 | 0 | 92
COc1ccc(/C=N/N=C2/CC(C)(C)Cc3n[nH]c(=O)cc32)cc1 | 45 | 0 | 0 | 0 | 0 | 0 | 21
CC(C)C[C@@H](CNCC(=O)[C@H](C)NC(=O)c1[nH]cnc1C(=O)N[C@@H](C)CN)NC(=O)c1nc[nH]c1C(=O)N[C@@H](CC(=O)O)C(=O)O | 0 | 0 | 0 | 0 | - | 0 | -
O=C1CCC/C(=N\NC(=O)c2ccc(COc3cccc4cccnc34)cc2)C1 | 37 | 0 | 0 | 0 | 0 | 0 | 0
CC12CCCCN1CCCc1c2[nH]c2ccccc12 (centres undefined) | 22 | 0 | 0 | 0 | 0 | 0 | 0
O=C(c1ccccc1Cl)N(Cc1ccc(Cl)c(Cl)c1)N1C(=O)CCCC1=O | 18 | 0 | 0 | 0 | 0 | 0 | 0
CC1(C)CC(=O)C(C=Nc2cccnc2/N=C/C2=C(O)CC(C)(C)CC2=O)=C(O)C1 | 52.0 | 0 | 0 | 0 | 0 | 0 | 0
